In assay [1] the target is T1, Protease (Human immunodeficiency virus 1, UniProt Q9YQ12). The assay can be described thus: Inhibition of wild type HIV1 HXB2 protease. The essentials: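 HXB2 HIV-1 protease clone (35 ng per 100 µL) in 0.1 M acetic acid, 1.1 M NaCl, pH 5.0. Hexapeptide was preincubated with enzyme for 10 min at 37 °C. Substrate (2.25 µg) was then added and fluorescence (ex 355/em 490 nm) read over 30 min at 37 °C. Eleven twofold dilutions from 100 µM; 1 mM stocks in DMSO/water 1:2. Protease-plus-substrate control without inhibitor.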
T1 sequence (Q9YQ12 whole entry): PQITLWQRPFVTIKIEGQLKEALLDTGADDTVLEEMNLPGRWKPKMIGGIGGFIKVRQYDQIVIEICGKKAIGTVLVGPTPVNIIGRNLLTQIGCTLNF

In assay [2] the target is T2, Human immunodeficiency virus type 1 protease (Human immunodeficiency virus 1, UniProt Q72874, L90M). The assay can be described thus: Inhibition of HIV1 HXB2 protease L90M mutant. A digest of the protocol:
(§1)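 Mutant HIV-1 HXB2 protease clones (I84V, L90M, or I84V+L90M), 70 ng per 100 µL reaction. Buffer: 0.1 M acetic acid, 1.1 M NaCl, pH 5.0. Enzyme preincubated 10 min at 37 °C with hexapeptide (11 twofold dilutions from 100 µM). Substrate (2.25 µg) then added and reacted 30 min at 37 °C. Fluorescence read every 60 s (ex 355/em 490 nm) against a no-inhibitor control.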

The nature of assay [3]: Inhibition of HIV1 HXB2 protease 184V mutant. Details: species or system Human immunodeficiency virus 1; call rule not given here. The essentials:
as §1

Assay [4] can be described thus: Inhibition of HIV1 HXB2 protease […], L90M mutant. On the set-up: species or system Human immunodeficiency virus 1. A digest of the protocol: as §1
Assay [5] in a line: Inhibition of HIV1 HXB2 protease […] mutant at 100 uM. On the set-up: species or system Human immunodeficiency virus 1. A digest of the protocol:
as §1

The nature of assay [6]: Inhibition of HIV1 HXB2 protease […], L90M mutant at 100 uM. On the set-up: species or system Human immunodeficiency virus 1. A digest of the protocol:
as §1

Assay [7] deals with T1, Protease. The assay can be described thus: Inhibition of wild type HIV1 HXB2 protease at 100 uM.
The target of assay [8] is T2, Human immunodeficiency virus type 1 protease. As to the kind of experiment: Inhibition of HIV1 HXB2 protease L90M mutant at 100 uM. The essentials: as §1

Non-standard residues stand in square brackets, D forms with d. Residues, ends and D or L forms follow the SMILES beside them. Groups on a side chain read outwards from the residue. ξ: configuration not given here. *: point of attachment. Phe(4-Br) = N[C@@H](Cc1ccc(Br)cc1)C(=O)O; Phe(4-Cl) = N[C@@H](Cc1ccc(Cl)cc1)C(=O)O; Phe(4-NH2) = Nc1ccc(C[C@H](N)C(=O)O)cc1; 2Nal = N[C@@H](Cc1ccc2ccccc2c1)C(=O)O; hArg = N=C(N)NCCCC[C@H](N)C(=O)O; hPhe = N[C@@H](CCc1ccccc1)C(=O)O; Cha = N[C@@H](CC1CCCCC1)C(=O)O; Phg = N[C@H](C(=O)O)c1ccccc1; Nle = CCCC[C@H](N)C(=O)O; Dab = NCC[C@H](N)C(=O)O; Nva = CCC[C@H](N)C(=O)O; Dap = NC[C@H](N)C(=O)O; ξDab = NCCC(N)C(=O)O; ξDap = NCC(N)C(=O)O; Bn = c1ccc(C*)cc1

Take `CCC[C@H](NC(=O)[C@H](Cc1ccc2ccccc2c1)NC(=O)[C@H](CCC(=O)O)NC(=O)C(N)CNC(=O)[C@H](CC1CCCCC1)NC(=O)[C@@H](N)Cc1ccc2ccccc2c1)C(=O)O` (stereo not given in full) (H-[ξDap]([Cha-2Nal])E[2Nal][Nva]-OH): the inhibitory constant (Ki) (as a rule, a measure of affinity in units of concentration, obtained from inhibition or displacement) on Protease [1] is 12 µM; in assay [2] it was 9.7 µM; in assay [3] it was 20.7 µM; in assay [4], 20.8 µM.
Turning to `CCCC[C@H](NC(=O)[C@@H](N)Cc1ccc2ccccc2c1)C(=O)NCC[C@H](N)C(=O)N[C@@H](CCC(=O)O)C(=O)N[C@@H](CCc1ccccc1)C(=O)N[C@@H](CCC)C(=O)O` (H-[Dab]([Nle-2Nal])E[hPhe][Nva]-OH), the Ki on Protease [1] was 22 µM; in assay [2], 16.7 µM; in assay [5], “Not Active”; in assay [6], “Not Active”.
With `CC(=O)N[C@H](C(=O)N[C@@H](CC(N)=O)C(=O)N[C@H](C(=O)N[C@H](C(=O)N[C@@H](C)C(=O)N[C@@H](CC(=O)O)C(=O)O)[C@@H](C)O)[C@@H](C)O)[C@@H](C)O` (Ac-TNTTAD-OH), the Ki entry (on Protease [7]; in assay [8]; in assay [5]; in assay [6]) was “Not Active” in each case.
As for `CC(C)C[C@H](NC(=O)[C@H](Cc1ccccc1)NC(=O)[C@H](CCCCNC(=N)N)NC(=O)[C@@H](N)CNC(=O)[C@H](CC1CCCCC1)NC(=O)[C@@H](N)CCc1ccccc1)C(=O)O` (H-[Dap]([Cha-hPhe])[hArg]FL-OH), the Ki at Protease [1] is 4.6 µM; in assay [2], 26.5 µM; in assay [5] it was “Not Active”; in assay [6] it was “Not Active”.
Turning to `CC(=O)N[C@H](C(=O)N[C@@H](C)C(=O)N[C@@H](C)C(=O)NCC(=O)N[C@@H](CCCNC(=N)N)C(=O)N[C@H](C(=O)O)[C@@H](C)O)[C@@H](C)O` (Ac-TAAGRT-OH), the Ki result (on Protease [7]; in assay [8]; in assay [5]; in assay [6]) was “Not Active” throughout.
For `CCC[C@H](NC(=O)[C@H](Cc1ccc(O)cc1)NC(=O)[C@H](CCCCNC(=N)N)NC(=O)[C@H](CCSC)NC(=O)[C@@H](NC(=O)[C@@H](N)Cc1ccc2ccccc2c1)C(C)C)C(=O)O` (H-[2Nal]VM[hArg]Y[Nva]-OH), the inhibitory constant (Ki) at Protease [1] came out at 5.4 µM; in assay [2], 6.9 µM; in assay [3], 19.9 µM; in assay [4], 7.5 µM.
As to `CC(=O)N[C@@H](CO)C(=O)N1CCC[C@H]1C(=O)N[C@@H](C)C(=O)N[C@H](C(=O)N[C@@H](CCC(=O)O)C(=O)N[C@@H](C)C(=O)O)[C@@H](C)O` (Ac-SPATEA-OH), the Ki entry (on Protease [7]; in assay [8]; in assay [5]; in assay [6]) was “Not Active” throughout.
On to `CC(=O)NCC(=O)N[C@H](C(=O)N[C@@H](C)C(=O)N[C@@H](Cc1ccc(O)cc1)C(=O)N[C@@H](CO)C(=O)N[C@@H](CS)C(=O)O)[C@@H](C)O` (Ac-GTAYSC-OH), for which the Ki entry (at Protease [7]; in assay [8]; in assay [5]; in assay [6]) was “Not Active” each time.
With `N=C(N)NCCC[C@H](NC(=O)C(N)CCNC(=O)[C@H](CC1CCCCC1)NC(=O)[C@@H](N)CCc1ccccc1)C(=O)N[C@@H](CCc1ccccc1)C(=O)N[C@@H](CC1CCCCC1)C(=O)O` (stereo not given in full) (H-[ξDab]([Cha-hPhe])R[hPhe][Cha]-OH), the Ki at Protease [1] was 2 µM; in assay [2], 47.4 µM; in assay [5] it was “Not Active”; in assay [6] it was “Not Active”.
On to `CC(=O)N[C@@H](CC(=O)O)C(=O)NCC(=O)NCC(=O)N[C@@H](C)C(=O)N[C@@H](CC(C)C)C(=O)N[C@@H](CO)C(=O)O` (Ac-DGGALS-OH), for which the Ki entry (on Protease [7]; in assay [8]; in assay [5]; in assay [6]) was “Not Active” each time.
Take `CC(C)C[C@H](NC(=O)[C@H](Cc1ccc(Br)cc1)NC(=O)[C@H](CCC(=O)O)NC(=O)C(N)CNC(=O)[C@H](CC1CCCCC1)NC(=O)[C@@H](N)Cc1ccc(Cl)cc1)C(=O)O` (stereo partly drawn) (H-[ξDap]([Cha-Phe(4-Cl)])E[Phe(4-Br)]L-OH): the Ki on Protease [1] is 5.5 µM; in assay [2], 15.7 µM; in assay [3], 37.7 µM; in assay [4], 34.6 µM.
Take `CC(=O)N[C@@H](C)C(=O)N[C@@H](Cc1cnc[nH]1)C(=O)N[C@@H](Cc1ccc(O)cc1)C(=O)N[C@@H](C)C(=O)N[C@H](C(=O)N[C@@H](Cc1cnc[nH]1)C(=O)O)[C@@H](C)O` (Ac-AHYATH-OH): the Ki result (on Protease [7]; in assay [8]; in assay [5]; in assay [6]) was “Not Active” in each case.
With `CSCC[C@H](NC(=O)[C@H](CC1CCCCC1)NC(=O)[C@@H](N)Cc1ccc2ccccc2c1)C(=O)N[C@@H](CCC(=O)O)C(=O)N[C@H](C(=O)N[C@@H](CC1CCCCC1)C(=O)O)c1ccccc1` (H-[2Nal][Cha]ME[Phg][Cha]-OH), the Ki on Protease [1] turned out to be 5.5 µM; in assay [2], 2.4 µM; in assay [3], 3.9 µM; in assay [4], 2.7 µM.
For `CC(=O)N1CCC[C@H]1C(=O)N[C@@H](Cc1ccc(O)cc1)C(=O)N[C@@H](C)C(=O)NCC(=O)N[C@@H](C)C(=O)N[C@@H](CCC(N)=O)C(=O)O` (Ac-PYAGAQ-OH), the Ki result (on Protease [7]; in assay [8]; in assay [5]; in assay [6]) was “Not Active” in each case.
On to `CC(=O)N[C@@H](CO)C(=O)N[C@H](C(=O)N[C@@H](CCCNC(=N)N)C(=O)N[C@@H](CS)C(=O)N[C@@H](CO)C(=O)N[C@@H](Cc1c[nH]c2ccccc12)C(=O)O)C(C)C` (Ac-SVRCSW-OH), for which the Ki entry (at Protease [7]; in assay [8]; in assay [5]; in assay [6]) was “Not Active” each time.
Turning to `CC(=O)N[C@@H](Cc1ccc(O)cc1)C(=O)N[C@@H](C)C(=O)N[C@H](C(=O)N1CCC[C@H]1C(=O)NCC(=O)N[C@H](C(=O)O)[C@H](C)O)[C@H](C)O`, the Ki result (on Protease [7]; in assay [8]; in assay [5]; in assay [6]) was “Not Active” in each case.
Take `CCC[C@H](NC(=O)[C@H](Cc1ccc2ccccc2c1)NC(=O)[C@H](CCCCNC(=N)N)NC(=O)[C@@H](N)CNC(=O)[C@H](CCC)NC(=O)[C@@H](N)CCc1ccccc1)C(=O)O` (H-[Dap]([Nva-hPhe])[hArg][2Nal][Nva]-OH): the Ki on Protease [1] stood at 5.2 µM; in assay [2], 23.6 µM; in assay [3], 13.3 µM; in assay [4] it was 15.7 µM.
As for `NC(CCNC(=O)[C@H](CC1CCCCC1)NC(=O)[C@@H](N)Cc1ccc(Cl)cc1)C(=O)N[C@@H](CCC(=O)O)C(=O)N[C@@H](Cc1ccccc1)C(=O)N[C@@H](CC1CCCCC1)C(=O)O` (stereo not given in full) (H-[ξDab]([Cha-Phe(4-Cl)])EF[Cha]-OH), the Ki at Protease [1] is 3.8 µM; in assay [2], 31.1 µM; in assay [5] it was “Not Active”; in assay [6], “Not Active”.
`CCCC[C@H](NC(=O)[C@H](Cc1ccc(OCc2ccccc2)cc1)NC(=O)[C@H](Cc1ccc(N)cc1)NC(=O)[C@H](CCCCN)NC(=O)[C@H](CC1CCCCC1)NC(=O)[C@@H](N)Cc1ccc2ccccc2c1)C(=O)O` (H-[2Nal][Cha]K[Phe(4-NH2)]Y(Bn)[Nle]-OH): the Ki worked out at 24.1 µM at Protease [1], 9.2 µM in assay [2], 31.6 µM in assay [3] and 56 µM in assay [4].
Turning to `CC[C@H](C)[C@H](NC(=O)[C@H](Cc1cnc[nH]1)NC(=O)[C@H](C)NC(=O)[C@H](CO)NC(=O)[C@H](CCCNC(=N)N)NC(=O)[C@@H](NC(C)=O)C(C)C)C(=O)O` (Ac-VRSAHI-OH), the Ki result (on Protease [7]; in assay [8]; in assay [5]; in assay [6]) was “Not Active” throughout.
